Assay results: ChEMBL document CHEMBL4477226, “Reduction Sensitive Lipid Conjugates of Tenofovir: Synthesis, Stability, and Antiviral Activity” (J Med Chem, 2016)
Counter-ions that a name gives are not always drawn.

Legend:
[1] = Half life in human serum at 10^-3 M by HPLC analysis; assay type: ADME, cell-free
[2] = Half life in human gastric juice; assay type: ADME, tissue-based
[3] = Half life in pH 2 solution at 10^-3 M by HPLC analysis; assay type: physicochemical
[4] = Half life in RPMI 1640 culture medium at 10^-3 M by HPLC analysis; assay type: physicochemical
[5] = Half life in pH 7.4 Tris HCl buffer containing KCl at 10^-3 M by HPLC analysis; assay type: physicochemical
[6] = tested on: HepG2 2.2.15; test: (§1) Cytotoxicity against human HepG2.2.15 cells assessed as reduction in cell viability after 6 days by XTT assay; assay type: cell-based; settings: hepg2 2.2.15, 144 h
[7] = Therapeutic index, ratio of CC50 for human PBMC to EC50 for HIV1 infected in human PBMC; assay type: toxicity; settings: read-out: Ratio CC50/EC50
Procedure, shortened: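 TI is the ratio of PBMC CC50 (uninfected cells, 50% viability loss) to EC50 for 50% inhibition of HIV-1, both in μM; HIV-1 activity measured as reverse transcriptase in supernatants of infected PBMCs.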

[8] = tested on: Human immunodeficiency virus 1; test: Antiviral activity against HIV1 infected in human PBMC assessed as inhibition of viral replication by measuring reverse transcriptase activity in cell supernatant preincubated with cells followed by viral infection measured after 7 days by radioactive incorporation polymerization assay; assay type: functional, organism-based
Procedure, shortened: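 HIV-infected PBMCs; antiviral activity read as reverse transcriptase in cell supernatants; EC50 is the concentration in μM that inhibits HIV-1 by 50%.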

[9] = Therapeutic index, ratio of CC50 for human HepG2.2.15 cells to EC50 for HBV infected in human HepG2.2.15 cells; assay type: toxicity, cell-based; settings: read-out: Ratio CC50/EC50
[10] = tested on: PBMC; test: (§2) Cytotoxicity against human PBMC assessed as reduction in cell viability by XTT assay; assay type: cell-based
Procedure, shortened: (§3)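 CC50 is the concentration in μM that reduces viability of uninfected PBMCs by 50%.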

[11] = tested on: Hepatitis B virus; test: Antiviral activity against HBV infected in human HepG2.2.15 cells assessed as inhibition of viral DNA in cell supernatant incubated for 3 days in presence of 10% FBS followed by compound treatment in absence of 10% FBS for 3 days by qRT-PCR method; assay type: functional, organism-based; settings: HepG2.2.15, 72 h
Procedure, shortened: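 HBV assay in HepG2.2.15 cells; viral DNA quantified by qPCR after 6 days of incubation.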

[12] = as §1; assay type: cell-based, HepG2 2.2.15; settings: HepG2.2.15 cells
[13] = as §2; assay type: cell-based; procedure, shortened: as §3
[14] = Stability in pH 7.4 phosphate buffered saline assessed as lipid adsorption on glass surface using kimax glassware measured up to 1440 mins by LC-MS analysis; assay type: physicochemical; settings: buffer, pH 7.4, 24 h
[15] = Stability in pH 7.4 phosphate buffered saline assessed as lipid adsorption on glass surface using silanized glassware measured up to 1440 mins by LC-MS analysis; assay type: physicochemical; settings: buffer, pH 7.4, 24 h
[16] = Stability in pH 7.4 phosphate buffered saline assessed as lipid adsorption on glass surface using pyrex glassware measured up to 1440 mins by LC-MS analysis; assay type: physicochemical; settings: buffer, pH 7.4, 24 h
[17] = Stability in pH 9 Sodium carbonate/bicarbonate buffer at 2 mg by LC-MS analysis; assay type: physicochemical; settings: in vitro
Procedure, shortened: (§4)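 Compound incubated in human serum, PBS (pH 7.4), DMEM, or carbonate/bicarbonate buffer (pH 9). Aliquots were taken at several time points over 2 h, with a final sample at 24 h, and analysed by LC-MS to follow decomposition. Half-life was derived from loss of parent over time.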

[18] = Half life in pH 7.4 phosphate buffered saline at 2 mg using kimax glassware by LC-MS analysis; assay type: physicochemical; procedure, shortened: as §4
[19] = Half life in pH 7.4 phosphate buffered saline at 2 mg by LC-MS analysis; assay type: physicochemical; procedure, shortened: as §4
[20] = Half life in pH 9 Sodium carbonate/bicarbonate buffer at 2 mg using kimax glassware by LC-MS analysis; assay type: physicochemical; procedure, shortened: as §4
[21] = Half life in human plasma at 2 mg by LC-MS analysis; assay type: ADME, cell-free; procedure, shortened: as §4
[22] = Half life in DMEM at 2 mg using kimax glassware by LC-MS analysis; assay type: physicochemical; procedure, shortened: as §4
[23] = Stability in DMEM at 2 mg by LC-MS analysis; assay type: physicochemical; settings: in vitro; procedure, shortened: as §4
[24] = Therapeutic index, ratio of CC90 for human PBMC to EC90 for HIV1 infected in human PBMC; assay type: toxicity; settings: read-out: TI
Procedure, shortened: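 HIV-1-infected human PBMCs; antiviral effect read as reverse transcriptase activity in culture supernatants. Toxicity measured as loss of viability in uninfected PBMCs. Index calculated as the cytotoxic concentration divided by the effective concentration at the 90% level (CC90/EC90).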

[25] = Oral bioavailability in rhesus monkey by HPLC analysis; assay type: ADME, organism-based, Macaca mulatta; settings: in vivo
[26] = Oral bioavailability in rat at 30 mg/kg, administered through gastric intubation by HPLC analysis; assay type: ADME, organism-based; settings: in vivo
[27] = Oral bioavailability in mouse; assay type: ADME, organism-based; settings: in vivo

SMILES | selectivity ratio [7] | EC50 [8] | selectivity ratio [9] | CC50 [10] | EC50 [11] | also measured
Nc1ncnc2c1ncn2CCOCP(=O)(OCCSSCCO)OCCSSCCO |  |  |  |  |  | half-life at 1000 µM [1]: < 4.98 min; half-life [2]: > 1440 min; half-life at 1000 µM [3]: > 1440 min; half-life at 1000 µM [4]: > 1440 min; half-life at 1000 µM [5]: > 1440 min
CCCCCCCCCCCCSSCCOP(=O)(O)CO[C@H](C)Cn1cnc2c(N)ncnc21 | 8300 | 3 nM | > 30 | 25 µM | 1.67 µM | CC50 [6]: > 50 µM
CCCCCCCCCCCCCCCCSSCCOP(=O)(CO[C@H](C)Cn1cnc2c(N)ncnc21)Nc1ccccc1 (some centres undefined) | 7000 | 5 nM |  | 34.2 µM |  | 
CCCCCCCCCCCCCCCCCCSSCCOP(=O)(CO[C@H](C)Cn1cnc2c(N)ncnc21)OCCSSCCCCCCCCCCCCCCCCCC | > 76 | 331 nM | > 1 |  | > 25 µM | CC50 at 144 h [12]: > 25 µM; CC50 [13]: > 25 µM
CCCCCCCCCCCCCCCCSSCCOP(=O)(CO[C@H](C)Cn1cnc2c(N)ncnc21)OCc1ccccc1 (some centres undefined) | 2300 | 18 nM |  | 41.1 µM |  | 
CCCCCCCCCCCCCCCCSSCCOP(=O)(CO[C@H](C)Cn1cnc2c(N)ncnc21)OCCC (some centres undefined) | 49 | 216 nM |  | 10.6 µM |  | 
CCCCCCCCCCSSCCOP(=O)(O)CO[C@H](C)Cn1cnc2c(N)ncnc21 | > 590 | 85 nM | > 1 | > 50 µM | > 50 µM | CC50 [6]: > 50 µM
CCCCCCCCCCSSCCOP(=O)(CO[C@H](C)Cn1cnc2c(N)ncnc21)OCCSSCCCCCCCCCC | > 287 | 349 nM | > 1 |  | > 100 µM | CC50 at 144 h [12]: > 100 µM; CC50 [13]: > 100 µM
CCCCCCCCCCCCCCCCOCCCOC[C@H]1O[C@@H](n2ccc(=O)[nH]c2=O)[C@H](F)[C@@H]1O |  |  |  |  |  | Stability [14]: Stable; Stability [15]: Unstable; Stability [16]: Unstable
C[C@H](Cn1cnc2c(N)ncnc21)OCP(=O)(O)OCCS |  |  |  | > 100 µM | 41.9 µM | CC50 [6]: > 100 µM
CCCCCCCCCCCCCCCCSSCCOP(=O)(CO[C@H](C)Cn1cnc2c(N)ncnc21)OCC (some centres undefined) | 104 | 349 nM |  | 36.2 µM |  | 
CCCCCCCCCCCCCCCCCCSSCCOP(=O)(O)CO[C@H](C)Cn1cnc2c(N)ncnc21 | 11000 | 0.6 nM | > 50 | 6.36 µM | 0.505 µM | CC50 [6]: > 50 µM
CCCCCCCCCCCCSSCCOP(=O)(CO[C@H](C)Cn1cnc2c(N)ncnc21)OCCSSCCCCCCCCCCCC | > 85 | 1180 nM | > 1 |  | > 100 µM | CC50 at 144 h [12]: > 100 µM; CC50 [13]: > 100 µM
CCCCCCCCCCCCCCCCSSCCOP(=O)(O)CO[C@H](C)Cn1cnc2c(N)ncnc21.N | 22000 | 0.65 nM | 1200 to 1250 | 14.3 µM | 0.02 µM | Stability [17]: Unstable; CC50 [6]: > 25 µM; half-life [18]: < 120 min; half-life [19]: < 20 min; half-life [20]: < 120 min; t1/2 [21]: > 24 h; half-life [22]: < 120 min; Stability [23]: Unstable; selectivity ratio [24]: 11000
CCCCCCCCCCCCCCCCSSCCOP(=O)(CO[C@H](C)Cn1cnc2c(N)ncnc21)OCCSSCCCCCCCCCCCCCCCC | 4 | 6320 nM | > 1 |  | > 25 µM | CC50 at 144 h [12]: > 25 µM; CC50 [13]: > 25 µM
CCCCCCCCCCCCCCCCSSCCOP(=O)(CO[C@H](C)Cn1cnc2c(N)ncnc21)OC (some centres undefined) | 1500 | 26 nM |  | 38.2 µM |  | 
CCCCCCCCCCCCCCCCSSCCOP(=O)(CO[C@H](C)Cn1cnc2c(N)ncnc21)OCCCCCCCC (some centres undefined) | > 50 | 911 nM |  |  |  | CC50 [13]: > 50 µM
CCCCCCCCCCCCCCCCSSCCOP(=O)(CO[C@H](C)Cn1cnc2c(N)ncnc21)OCCCC (some centres undefined) | 150 | 190 nM |  | 27.9 µM |  | 
CCCCCCCCCCCCCCSSCCOP(=O)(CO[C@H](C)Cn1cnc2c(N)ncnc21)OCCSSCCCCCCCCCCCCCC | > 529 | 189 nM | > 1 |  | > 100 µM | CC50 at 144 h [12]: > 100 µM; CC50 [13]: > 100 µM
C[C@H](Cn1cnc2c(N)ncnc21)OCP(=O)(O)OCCSSCCO | > 62.1 | 1610 nM | > 8.6 | > 100 µM | 11.6 µM | CC50 [6]: > 100 µM; half-life [19]: 210 min; t1/2 [21]: < 0.567 h
CCCCCCCCCCCCCCSSCCOP(=O)(O)CO[C@H](C)Cn1cnc2c(N)ncnc21.N | 28000 to 30000 | 0.5 nM | > 56 | 14 µM | 0.444 µM | Stability [17]: Unstable; CC50 [6]: > 25 µM; half-life [18]: < 120 min; half-life [20]: < 120 min; t1/2 [21]: > 24 h; half-life [22]: < 120 min; Stability [23]: Unstable; selectivity ratio [24]: 11000
CCCCCCCCCCCCCCCCSSCCOP(=O)(CO[C@H](C)Cn1cnc2c(N)ncnc21)OCC(C)(C)C (mixture of isomers) | > 700 | 140 nM |  | > 100 µM |  | 
Nc1ncnc2c1ncn2CCOCP(=O)(O)O [ADEFOVIR] |  |  |  |  |  | bioavailability [25]: < 1%; bioavailability [26]: 8 to 11%
C[C@H](Cn1cnc2c(N)ncnc21)OCP(=O)(O)O [TENOFOVIR ANHYDROUS] | > 300 | 319 nM |  | > 100 µM |  | bioavailability [27]: 2%
CC(C)OC(=O)OCOP(=O)(CO[C@H](C)Cn1cnc2c(N)ncnc21)OCOC(=O)OC(C)C [TENOFOVIR DISOPROXIL FUMARATE] | 9500 | 4.6 nM | 86 to 190 | 43.7 µM | 0.34 µM | CC50 at 144 h [12]: 29.2 to 64.5 µM; selectivity ratio [24]: 1300
CCCCCCCCCCCCCCCCOCCCOP(=O)(O)CO[C@H](C)Cn1cnc2c(N)ncnc21 [TENOFOVIR EXALIDEX] | > 5000 | 20 nM |  | > 100 µM |  | 
